From paper PMC12234697 (Scientific Reports, 2025)
pIC50: −log10 of the molar value. Read-outs that look alike come from different tables or passages of the source.

Key:
[1] = test system: HBV-expressing HepG2.2.15.7 cells; type: cell-based; conditions: Hepatitis B virus
Procedure, shortened: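 HBV-producing HepG2.2.15.7 cells (derived from HepG2.2.15) were exposed to test compound at 0.1, 0.3, 1, 3, 10, 30 and 100 µM, […]. Enveloped Dane particles in the supernatant were captured by anti-HBs immunoprecipitation, and HBV DNA was then quantified by real-time PCR with S-gene primers/probe. Cell viability was read in parallel, n = 3. IC50 and CC50 were derived from dose curves.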

[2] = Cell viability of HepG2.2.15.7 cells; type: cell-based; conditions: human
Procedure, shortened: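 HepG2.2.15.7 cells (stable high-level HBV expression) seeded at 1.5 × 10^5 cells/well, grown overnight and PBS-washed. Fresh medium with compound (0.1, 0.3, 1, 3, 10, 30, 100 µM final; DMSO stocks) added for 48 h. Cell viability measured, n = 3; CC50 derived from the dose-response.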

[3] = test system: LHBs protein and HBc protein; assay: Western blot analysis of intracellular HBV proteins; type: cell-based, hepatitis B virus; conditions: HepG2.2.15.7 cells; hit compound 16 10 µM, 38 and 39 30 µM; n = 3
Procedure, shortened: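 Treated HepG2.2.15.7 cells were lysed in RIPA buffer and soluble protein was run on SDS-PAGE, then transferred to PVDF. Blots were blocked, then given primary antibodies (including rabbit polyclonal anti-HBc; β-actin as loading control) at 4 °C overnight and secondaries 1 h at room temperature. ECL detection; bands quantified by densitometry, n = 3.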

precore mRNA and pgRNA = assay: Measurement of intracellular HBV RNA by real-time PCR; type: cell-based, hepatitis B virus; conditions: HepG2.2.15.7 cells; hit compound 16 10 µM, 38 and 39 30 µM; n = 3
Procedure, shortened: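 Total RNA from treated HepG2.2.15.7 cells was TRIzol-extracted and reverse-transcribed with DNase treatment. SYBR Green real-time PCR used primers PCP/BC1 for precore mRNA and PGP/BC1 for precore mRNA plus pgRNA, normalised to GAPDH. n = 3; Mann-Whitney U test, p < 0.05.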

[4] = no reference given; cited from earlier work

Structure (SMILES): C=C[C@H]1C[N@@]2CC[C@H]1C[C@@H]2[C@@H](O)c1ccnc2ccc(OC)cc12 [Compound 39, quinidine]
- pIC50 ([1]; HepG2.2.15.7, read-out: IC50 (HBV DNA after the immunoprecipitation)): 4.73
- IC50 ([1]; HepG2.2.15.7, read-out: IC50 against HBV expressed in µg/mL): 2.8 µg/mL
- CC50 at 48 h [2]: 131 µM
- HBc protein level (western blot) [3]: no significant differences
- LHBs protein level (western blot) [3]: no significant differences
- pgRNA level compared to a control (precore mRNA and pgRNA): no significant difference
- precore mRNA level compared to a control (precore mRNA and pgRNA): no significant difference
- effective blood concentration for arrhythmia [4]: 2.3 to 5.0 µg/mL
